pIC50: −log10 of the molar value. Calls of active or inactive are those of the source. No cut-off for these calls is given here.
Experiments:
[1] = Downregulation of cyclin B1 expression in human HuH7 cells at 1 to 10 uM after 24 hrs by immunoblot analysis; assay type: functional, cell-based; conditions: Huh-7
How it was run: (§1)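 Huh-7 cells were treated with DMSO or compound at 1, 5 and 10 μM for 24 h. Cells were lysed in NP-40 buffer with protease and phosphatase inhibitors, and protein was measured by Bradford. Lysate protein was resolved by SDS-PAGE and transferred to PVDF. Membranes were blocked in 5% milk, probed with primary antibodies for 2 h and secondary antibodies for 30 min, and detected by ECL, with β-actin as loading control.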

[2] = Cell cycle arrest in human HuH7 cells assessed as accumulation at G2/M phase at 1 uM for 24 hrs by propidium iodide staining based flow cytometry (reference value: 25.2 +/- 3.5%); assay type: functional; conditions: Huh-7
[3] = target: DNA topoisomerase 2-alpha (Homo sapiens) (UniProt P11388); assay: Inhibition of human DNA topoisomerase 2-mediated relaxation of supercoiled pBR322 DNA at 10 uM after 30 mins by ethidium bromide staining based agarose gel electrophoresis
How it was run: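 Human topo I or topo II (2 units) was reacted with 0.2 μg supercoiled pBR322 in 20 μl Tris-HCl pH 7.5 containing KCl, DTT, EDTA, MgCl2 and BSA, with DMSO held at 0.5%, for 30 min at 37°C. The reaction was stopped with SDS. Samples were run on 1% agarose in Tris-acetate/EDTA at 1.5 V/cm for 2-3 h and stained with ethidium bromide. Relaxation was quantified by densitometry of the supercoiled band area.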

[4] = Induction of apoptosis in human HuH7 cells assessed as upregulation of Bad expression at 1 to 10 uM after 24 hrs by Western blot analysis; assay type: functional, cell-based; conditions: Huh-7
[5] = Downregulation of cyclin A expression in human HuH7 cells at 1 to 10 uM after 24 hrs by immunoblot analysis; assay type: functional, cell-based; conditions: Huh-7; how it was run: as §1
[6] = target: RAC-alpha serine/threonine-protein kinase (Homo sapiens) (UniProt P31749); assay: Inhibition of AKT1 phosphorylation in human HuH7 cells at 1 to 10 uM after 24 hrs by immunoblot analysis; assay type: cell-based; conditions: Huh-7; how it was run: as §1
Escherichia coli = assay: Binding affinity to Escherichia coli negative supercoiled pBR322 DNA at 10 uM after 12 hrs by ethidium bromide staining based agarose gel electrophoresis
How it was run: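 Negatively supercoiled pBR322 (400 ng) in TE buffer pH 8.0 was incubated with compound at 10 μM for 12 h at room temperature. Loading buffer with sarkosyl was added. Samples were run on 1% agarose at 6 V/cm for 2.5 h in TAE pH 8.5, stained with ethidium bromide and photographed under UV.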

[7] = Selectivity index, ratio of IC50 for human MRC5 cells to IC50 for human H1299 cells; assay type: functional
[8] = Cell cycle arrest in human HuH7 cells assessed as accumulation at G1 phase at 10 uM for 24 hrs by propidium iodide staining based flow cytometry (reference value: 62.1 +/- 1.4%); assay type: functional; conditions: Huh-7
[9] = Cell cycle arrest in human HuH7 cells assessed as accumulation at G2/M phase at 5 uM for 24 hrs by propidium iodide staining based flow cytometry (reference value: 25.2 +/- 3.5%); assay type: functional; conditions: Huh-7
MDA-MB-231 = assay: Antiproliferative activity against human MDA-MB-231 cells after 72 hrs by XTT assay; assay type: functional, cell-based; conditions: MDA-MB-231, 72 h
How it was run: (§2)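 Cells kept as monolayers in DMEM with 10% FBS, penicillin, streptomycin and amphotericin at 37°C, 5% CO2. Seeded at 5 x 10³ cells/well and exposed to compound for 72 h in medium with 10% FBS. XTT plus electron-coupling reagent added, 4 h at 37°C, absorbance read at 492 nm. Percent of control growth uses mean absorbance (n = 3). The 50% value is taken from the linear portion of the curve.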

[10] = Cell cycle arrest in human HuH7 cells assessed as accumulation at sub G1 phase at 5 uM for 24 hrs by propidium iodide staining based flow cytometry (reference value: 1.3 +/- 0.7%); assay type: functional; conditions: Huh-7
[11] = Cell cycle arrest in human HuH7 cells assessed as accumulation at S phase at 5 uM for 24 hrs by propidium iodide staining based flow cytometry (reference value: 11.4 +/- 2.4%); assay type: functional; conditions: Huh-7
[12] = Cell cycle arrest in human HuH7 cells assessed as accumulation at G2/M phase at 10 uM for 24 hrs by propidium iodide staining based flow cytometry (reference value: 25.2 +/- 3.5%); assay type: functional; conditions: Huh-7
[13] = Antiproliferative activity against human HuH7 cells after 72 hrs by XTT assay; assay type: functional, cell-based; conditions: Huh-7, 72 h; how it was run: as §2
Huh-7 [14] = assay: Antitumor activity against human HuH7 cells xenografted in zebrafish assessed as reduction in tumor size after 24 to 48 hrs post injection by fluorescence microscopy; assay type: functional, cell-based
How it was run: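 About 100 Huh-7 cells were implanted into the yolk sac of anesthetized 48 hpf zebrafish embryos. Embryos were then kept in water containing compound at 0.1 to 2.0 μg/ml for 24 and 48 h post-injection. Embryos were imaged by fluorescence microscopy, with red fluorescence intensity taken as proportional to xenograft tumor size.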

Huh-7 [15] = assay: Selectivity index, ratio of IC50 for human MRC5 cells to IC50 for human HuH7 cells; assay type: functional
[16] = Cell cycle arrest in human HuH7 cells assessed as accumulation at sub G1 phase at 10 uM for 24 hrs by propidium iodide staining based flow cytometry (reference value: 1.3 +/- 0.7%); assay type: functional; conditions: Huh-7

Sequence of DNA topoisomerase 2-alpha (Homo sapiens) (P11388 whole entry): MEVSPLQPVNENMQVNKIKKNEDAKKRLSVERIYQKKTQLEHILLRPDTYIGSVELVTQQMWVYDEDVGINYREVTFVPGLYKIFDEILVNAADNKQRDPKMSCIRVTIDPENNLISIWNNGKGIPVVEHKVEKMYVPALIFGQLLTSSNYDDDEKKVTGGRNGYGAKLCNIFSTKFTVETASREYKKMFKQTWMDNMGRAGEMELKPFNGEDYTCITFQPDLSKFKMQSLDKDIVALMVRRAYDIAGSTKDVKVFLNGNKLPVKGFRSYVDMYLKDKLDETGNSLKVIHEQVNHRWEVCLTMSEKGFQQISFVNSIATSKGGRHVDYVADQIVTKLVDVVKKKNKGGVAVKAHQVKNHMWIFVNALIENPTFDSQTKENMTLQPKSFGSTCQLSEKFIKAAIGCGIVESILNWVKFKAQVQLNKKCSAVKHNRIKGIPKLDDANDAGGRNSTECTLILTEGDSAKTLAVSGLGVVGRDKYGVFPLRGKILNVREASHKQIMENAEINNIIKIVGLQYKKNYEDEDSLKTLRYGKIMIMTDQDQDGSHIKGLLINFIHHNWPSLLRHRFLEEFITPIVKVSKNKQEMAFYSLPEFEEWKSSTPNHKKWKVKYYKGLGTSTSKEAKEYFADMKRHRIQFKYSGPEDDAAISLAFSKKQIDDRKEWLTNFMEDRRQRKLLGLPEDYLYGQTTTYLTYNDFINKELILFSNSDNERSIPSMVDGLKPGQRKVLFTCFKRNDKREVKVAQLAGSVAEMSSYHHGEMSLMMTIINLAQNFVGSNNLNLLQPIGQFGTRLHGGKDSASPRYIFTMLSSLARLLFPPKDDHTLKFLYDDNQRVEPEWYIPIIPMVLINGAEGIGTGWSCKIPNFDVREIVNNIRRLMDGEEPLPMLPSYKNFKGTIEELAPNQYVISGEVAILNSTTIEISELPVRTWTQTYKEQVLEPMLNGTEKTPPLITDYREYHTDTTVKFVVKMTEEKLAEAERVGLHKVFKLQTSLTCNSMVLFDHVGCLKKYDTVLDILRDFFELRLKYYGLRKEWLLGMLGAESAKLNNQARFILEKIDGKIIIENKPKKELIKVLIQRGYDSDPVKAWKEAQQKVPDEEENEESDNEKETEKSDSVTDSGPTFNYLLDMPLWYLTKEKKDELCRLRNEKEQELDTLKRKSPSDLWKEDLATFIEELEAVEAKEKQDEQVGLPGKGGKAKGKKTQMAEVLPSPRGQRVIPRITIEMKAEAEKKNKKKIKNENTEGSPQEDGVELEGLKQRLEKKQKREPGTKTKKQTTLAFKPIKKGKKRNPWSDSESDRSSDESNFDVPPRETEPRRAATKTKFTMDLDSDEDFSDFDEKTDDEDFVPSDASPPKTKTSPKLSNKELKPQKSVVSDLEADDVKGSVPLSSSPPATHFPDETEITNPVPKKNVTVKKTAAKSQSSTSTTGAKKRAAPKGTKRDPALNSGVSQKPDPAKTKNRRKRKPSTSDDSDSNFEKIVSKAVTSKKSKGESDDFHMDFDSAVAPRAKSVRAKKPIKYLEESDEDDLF
Sequence of RAC-alpha serine/threonine-protein kinase (Homo sapiens) (P31749 whole entry): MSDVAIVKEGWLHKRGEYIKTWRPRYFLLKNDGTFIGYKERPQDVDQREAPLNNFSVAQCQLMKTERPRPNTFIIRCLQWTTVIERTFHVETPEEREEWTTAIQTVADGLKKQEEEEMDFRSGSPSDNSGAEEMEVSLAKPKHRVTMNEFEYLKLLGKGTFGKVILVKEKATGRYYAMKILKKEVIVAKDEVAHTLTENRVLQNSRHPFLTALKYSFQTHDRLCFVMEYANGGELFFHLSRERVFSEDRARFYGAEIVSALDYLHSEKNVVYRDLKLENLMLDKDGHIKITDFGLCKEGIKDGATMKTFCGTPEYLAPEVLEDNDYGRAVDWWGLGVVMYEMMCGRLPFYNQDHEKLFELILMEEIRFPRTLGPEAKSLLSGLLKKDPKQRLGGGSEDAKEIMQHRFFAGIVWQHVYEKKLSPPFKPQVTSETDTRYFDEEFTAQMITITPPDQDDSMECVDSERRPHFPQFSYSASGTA

SMILES: CN(C)CCCNC(=O)c1cccc2nc3c(nc12)-c1ccccc1/C3=N\OCCCN(C)C.Cl
- Activity [1]: Active
- Activity [2]: 19.3%
- topoisomerase 2 inhibition (active/not active) [3]: Active
- Activity [4]: Dose-dependent effect
- Activity [5]: Active
- inhibition [6]: Active
- Activity (Escherichia coli): Active
- Ratio IC50 [7]: 5.45
- Activity [8]: 30.4%
- Activity [9]: 22.9%
- pIC50 (MDA-MB-231): 6.06
- Activity [10]: 11.5%
- Activity [11]: 30.5%
- Activity [12]: 7.8%
- pIC50 [13]: 6.19
- inhibition (Huh-7 [14]): Dose-dependent effect
- Ratio IC50 (Huh-7 [15]): 49.23
- Activity [16]: 23.4%

From ChEMBL document CHEMBL3758117, “Discovery of indeno[1,2-b]quinoxaline derivatives as potential anticancer agents” (Eur J Med Chem, 2016)
